Active and inactive are the calls of the source. The calls are words filed in the database; no cut-off is given here.
Experiments:
[1] = test system: Hepatitis B virus; experiment: Antiviral activity against Hepatitis B virus infected in human 2.2.15 cells assessed as reduction of […] after 72 hrs by southern DNA hybridization method; format: functional, organism-based; conditions: HepG2 2.2.15, 72 h
[2] = test system: Hepatitis C virus; experiment: Antiviral activity against Hepatitis C virus genotype 1b Con1 infected in human Huh-luc/neo-ET replicon cells assessed as reduction of virus-induced cytopathic effect after 72 hrs by luciferase reporter assay; format: functional, organism-based, Hepacivirus hominis
In short: (§1)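 Replicon cells grown without G418, seeded at 5 × 10^3 per well, treated next day in duplicate with serial dilutions (DMSO control) at 37°C for 72 h. After a PBS wash, cells lysed in ice-cold passive lysis reagent and firefly luciferase RLU read as percent of compound-free control. EC50 by nonlinear regression of the dose-effect curve.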

[3] = test system: Hepatitis C virus; experiment: Antiviral activity against Hepatitis C virus genotype 1b Con1 infected in human Huh-luc/neo-ET replicon cells assessed as inhibition of virus-induced cytopathic effect after 24 hrs by luciferase reporter assay; format: functional, organism-based, Hepacivirus hominis
In short: (§2)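 Huh-luc/neo-ET cells seeded at 1 × 10^5 per well and treated with DMSO or serially diluted compound up to 250 nM. Harvested at 24 or 48 h. Luciferase run in triplicate and RLU normalized to total protein (Bradford), expressed as percent of mock control. Three independent repeats averaged.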

[4] = test system: MT2; experiment: Cytotoxicity against human MT2 cells after 5 days by colorimetry; format: cell-based; conditions: MT2, 120 h
In short: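 Uninfected MT-2 cells coincubated with compounds for 5 days. Cytotoxicity by colorimetric quantitation.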

[5] = test system: Hepatitis C virus; experiment: Antiviral activity against Hepatitis C virus genotype 1b Con1 infected in human Huh-luc/neo-ET replicon cells assessed as reduction in viral RNA level after 24 hrs by RT-PCR; format: functional, organism-based, Hepacivirus hominis
In short: (§3)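 Cells seeded at 1 × 10^5 per well and treated with DMSO or compound up to 250 nM for 24, 48 or 72 h. Total RNA diluted to 50 ng/μl. Replicon RNA (5′ UTR) measured in triplicate by one-step qRT-PCR, normalized to β-actin mRNA, and expressed as percent of mock control. Three independent repeats.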

[6] = test system: Hepatitis C virus; experiment: Antiviral activity against Hepatitis C virus genotype 1b Con1 infected in human Huh-luc/neo-ET replicon cells assessed as viral replicon survival dosed at 100 nM incubated for 12 days followed by compound removal and reintroduction of 250 ug/ml G418 measured after 12 days post compound withdrawal; format: functional, Hepacivirus hominis
In short: (§4)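 Huh-luc/neo-ET cells were seeded at 2 × 10^5 per well and kept without G418 for 12 days with DMSO or up to 1 μM drug. Cells were split every 3 days, with medium and drug renewed. Drug was then removed and 250 μg/ml G418 added for 12 more days, sampling at confluence. HCV 5′UTR RNA was measured by one-step qRT-PCR, normalised to β-actin and expressed relative to mock. Viability was read by CellTiter-Glo as % of mock.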

[7] = test system: Hepatitis C virus; experiment: Antiviral activity against Hepatitis C virus genotype 1b Con1 infected in human Huh-luc/neo-ET replicon cells assessed as reduction of replicon luciferase signal after 72 hrs by luciferase reporter assay; format: functional, organism-based, Hepacivirus hominis; in short: as §1
[8] = test system: Hepatitis C virus; experiment: Antiviral activity against Hepatitis C virus genotype 1b Con1 infected in human Huh-luc/neo-ET replicon cells assessed as inhibition of viral rebound dosed at 1 uM incubated for 12 days followed by compound removal and reintroduction of 250 ug/ml G418 measured after 9 days post compound withdrawal; format: functional, organism-based; conditions: Hepacivirus hominis; in short: as §4
[9] = test system: Hepatitis C virus; experiment: Antiviral activity against Hepatitis C virus genotype 1b Con1 infected in human Huh-luc/neo-ET replicon cells assessed as reduction of replicon luciferase signal after 72 hrs by luciferase reporter assay in presence of 0% fetal bovine serum; format: functional, organism-based, Hepacivirus hominis
In short: (§5)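 Huh-luc/neo-ET cells without G418, incubated with serially diluted compounds in medium containing 5%, 10%, 20% or 40% (vol/vol) FBS. Firefly luciferase read after 72 h. EC50 from dose-effect curves. The 0% value is a theoretical EC50 extrapolated from the plot of EC50 versus serum level. Means ± SD of three independent experiments.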

[10] = test system: Hepatitis C virus; experiment: Antiviral activity against Hepatitis C virus genotype 1b Con1 infected in human Huh-luc/neo-ET replicon cells assessed as reduction in viral RNA level after 72 hrs by RT-PCR; format: functional, organism-based, Hepacivirus hominis; in short: as §3
[11] = test system: Hepatitis C virus; experiment: Antiviral activity against Hepatitis C virus genotype 1b Con1 infected in human Huh-luc/neo-ET replicon cells assessed as inhibition of virus-induced cytopathic effect after 48 hrs by luciferase reporter assay; format: functional, organism-based, Hepacivirus hominis; in short: as §2
[12] = test system: Hepatitis C virus; experiment: Antiviral activity against Hepatitis C virus genotype 2a JFH1 infected in human YSGR-JFH replicon cells assessed as inhibition of virus RNA level after 72 hrs by quantitative RT-PCR; format: functional, organism-based, Hepacivirus hominis; conditions: subtype 2a JFH1, 72 h
In short: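 YSGR-JFH genotype 2a subgenomic replicon cells (maintained with 400 μg/ml G418), 1 × 10^5 per well, incubated with DMSO, serially varied compound, or IFN-α-2a for 72 h. HCV RNA by qRT-PCR normalized to β-actin, as percent of mock-treated control. Mean ± SD of three independent experiments.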

[13] = test system: Hepatitis C virus; experiment: Antiviral activity against Hepatitis C virus genotype 1b Con1 infected in human Huh-luc/neo-ET replicon cells assessed as reduction of replicon luciferase signal after 72 hrs by luciferase reporter assay in presence of 20% fetal bovine serum; format: functional, organism-based, Hepacivirus hominis; in short: as §5
[14] = test system: Hepatitis C virus; experiment: Antiviral activity against blasticidin resistant Hepatitis C virus genotype 1b Con1 replicon infected in human HuH7 cells assessed as reduction in viral RNA level by RT-PCR; format: functional, organism-based, Hepacivirus hominis; conditions: Con1, Huh-7
[15] = test system: Hepatitis C virus; experiment: Antiviral activity against Hepatitis C virus genotype 1b Con1 infected in human Huh-luc/neo-ET replicon cells assessed as viral replicon survival dosed at 50 nM incubated for 12 days followed by compound removal and reintroduction of 250 ug/ml G418 measured after 6 days post compound withdrawal; format: functional, Hepacivirus hominis; in short: as §4
[16] = test system: Hepatitis C virus; experiment: Antiviral activity against Hepatitis C virus genotype 1b Con1 infected in human Huh-luc/neo-ET replicon cells assessed as reduction of replicon luciferase signal after 72 hrs by luciferase reporter assay in presence of 40% fetal bovine serum; format: functional, organism-based, Hepacivirus hominis; in short: as §5
[17] = target: Cytochrome c (Homo sapiens, UniProt P99999); experiment: Binding affinity to Cytochrome C
Chain of Cytochrome c (P99999 whole entry): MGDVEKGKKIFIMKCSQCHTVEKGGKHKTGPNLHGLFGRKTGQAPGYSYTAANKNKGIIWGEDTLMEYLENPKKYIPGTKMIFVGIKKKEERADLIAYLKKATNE

[18] = test system: Hepatitis C virus; experiment: Antiviral activity against Hepatitis C virus genotype 1b Con1 infected in human Huh-luc/neo-ET replicon cells assessed as reduction of replicon luciferase signal after 72 hrs by luciferase reporter assay in presence of 10% fetal bovine serum; format: functional, organism-based, Hepacivirus hominis; in short: as §5
[19] = test system: Hepatitis C virus; experiment: Antiviral activity against Hepatitis C virus genotype 1b Con1 infected in human Huh-luc/neo-ET replicon cells assessed as inhibition of viral RNA level dosed at >300 nM incubated for 12 days measured after 12 days of exposure relative to untreated control
[20] = test system: Hepatitis C virus; experiment: Antiviral activity against Hepatitis C virus genotype 1b Con1 infected in human Huh-luc/neo-ET replicon cells assessed as viral replicon survival dosed at 50 nM incubated for 12 days followed by compound removal and reintroduction of 250 ug/ml G418 measured after 12 days post compound withdrawal; format: functional, Hepacivirus hominis; in short: as §4

`O=C(O)c1cc(C(=O)O)cc(-c2ccc(-c3c4nc(c(-c5ccc(-c6cc(C(=O)O)cc(C(=O)O)c6)cc5)c5ccc([nH]5)c(-c5ccc(-c6cc(C(=O)O)cc(C(=O)O)c6)cc5)c5ccc([nH]5)c(-c5ccc(-c6cc(C(=O)O)cc(C(=O)O)c6)cc5)c5nc3C=C5)C=C4)cc2)c1` was tested, and the EC50 [1] was greater than 20000 nM, the EC50 [2] was 17.6 nM and the inhibition ([2]; Hepacivirus hominis) was “Dose-dependent effect”. The EC50 [3] was 57.8 nM, the inhibition ([3]; Hepacivirus hominis) was “Dose-dependent effect” and the CC50 [4] was 18000 nM. For the same molecule, the EC50 [5] was 67.8 nM, the inhibition ([5]; Hepacivirus hominis) was “Dose-dependent effect” and the Survival [6] was 0.007%. For the same molecule, the EC50 [7] was 24 nM, the inhibition [8] was “Active” and the EC50 [9] was 6.5 nM. The EC50 [10] was 29.2 nM, the inhibition ([10]; Hepacivirus hominis) was “Dose-dependent effect” and the EC50 [11] was 19.2 nM. For the same molecule, the inhibition ([11]; Hepacivirus hominis) was “Dose-dependent effect”, the EC50 [12] was 1380 nM and the EC50 [13] was 39 nM. It also gave an EC50 [14] of 14 nM, a Survival [15] of 8.5% and an EC50 [16] of 69 nM. The Kd [17] was 1500 nM, the EC50 [18] was 24 nM and the “fold change (FC)” value [19] was 4.5. For the same molecule, the Survival [20] was 13.1%.

Reference: ChEMBL document CHEMBL1212775, “A novel class of meso-tetrakis-porphyrin derivatives exhibits potent activities against hepatitis C virus genotype 1b replicons in vitro” (Antimicrob Agents Chemother, 2010)
